# Screens deposited in PubChem BioAssay by several laboratories.
# procasp3 activ = activators of human procaspase-3 | 0.11% of 330,000 active | activation, % at 8.5 µM | P42574 | recombinant procaspase-3 D3A, Ac-DEVD-pNA absorbance 405 nm;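 active = activation above the mean of all tested compounds plus 3 SD, cut at about 21% in these data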;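 note: 0% = DMSO alone and 100% = DMSO wells spiked with extra 5 µM PC-3 D3A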
# Target sequence (P42574 whole entry D9A/D28A/D175A): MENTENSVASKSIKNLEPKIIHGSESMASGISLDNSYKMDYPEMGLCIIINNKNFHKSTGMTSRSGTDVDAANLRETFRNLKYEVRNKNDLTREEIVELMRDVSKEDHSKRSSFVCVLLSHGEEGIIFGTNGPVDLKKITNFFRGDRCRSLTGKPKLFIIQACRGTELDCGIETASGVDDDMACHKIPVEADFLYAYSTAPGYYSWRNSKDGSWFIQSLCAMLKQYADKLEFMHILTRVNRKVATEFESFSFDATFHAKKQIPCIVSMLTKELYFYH
#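 Test system: Procaspase-3 D3A mutant; medium: Zinc-free HEPES/NaCl buffer with 0.01% Triton X-100 at pH 7.4; reagent: DEVD-pNA substrate; doses: one concentration, 8.5 µM nominal, 0.8% DMSO; times: 1 h preincubation plus 2 h reaction at 25 °C; signal: Epi-absorbance at 405 nm of released p-nitroaniline, 0 and 120 min; replicates: singlicate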
# VIM-2 inh = blocks Pseudomonas aeruginosa VIM-2 metallo-beta-lactamase | purified VIM-2, nitrocefin hydrolysis, epi-absorbance fluorescence | inhibition, % at 5.6 µM | 0.89% of 290,000 active;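 active = inhibition above the mean of all tested compounds plus 3 SD, cutoff set per screening run, cut at about 7.5% in these data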;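 note: red hydrolysis product quenches plate fluorescence so inhibitors raise well fluorescence; 0% = enzyme with DMSO and 100% = DMSO without enzyme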
# Neddylation inh = inhibitors of human cullin neddylation. P61081+Q13564. TR-FRET cullin neddylation, biochemical. calls only at 25 µM. 0.58% of 360,000 active; in the data active = inhibition above about 36%
# IMP-1 inh = blocks Pseudomonas aeruginosa IMP-1 metallo-beta-lactamase | AID 1556 | 0.45% of 290,000 active | purified IMP-1, nitrocefin hydrolysis, epi-absorbance fluorescence | inhibition, % at 5.6 µM;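 active = inhibition above the mean plus 3 SD of all compounds in the same screening run, cut at about 4.5% in these data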;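 note: 0% = IMP-1 with DMSO and 100% = DMSO wells lacking enzyme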
#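 System: purified IMP-1; amount: IMP-1 0.2 nM before substrate addition; compound: single dose, 5.6 µM; times: 25 °C, 15 min preincubation, 25 min reaction; signal: Epi-absorbance via hydrolysed-nitrocefin quenching of white-plate fluorescence, 480/530 nm, EDTA stop; benchmarks: DMSO with and without IMP-1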
# proCasp7 act = counter-screen for procaspase-3 activators: activators of human procaspase-7; P55210; recombinant procaspase-7, Ac-DEVD-pNA absorbance 405 nm; D23A/D198A/D206A triple mutant, cannot self-cleave; scale: DMSO 0, 5 µM enzyme 100; AID 463210; 0.093% of 330,000 active; activation, % at 8.5 µM;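 active = percent activation above the screen-wide mean plus 3 SD, cut at about 25% in these data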
# Target sequence (P55210 whole entry D23A/D198A/D206A): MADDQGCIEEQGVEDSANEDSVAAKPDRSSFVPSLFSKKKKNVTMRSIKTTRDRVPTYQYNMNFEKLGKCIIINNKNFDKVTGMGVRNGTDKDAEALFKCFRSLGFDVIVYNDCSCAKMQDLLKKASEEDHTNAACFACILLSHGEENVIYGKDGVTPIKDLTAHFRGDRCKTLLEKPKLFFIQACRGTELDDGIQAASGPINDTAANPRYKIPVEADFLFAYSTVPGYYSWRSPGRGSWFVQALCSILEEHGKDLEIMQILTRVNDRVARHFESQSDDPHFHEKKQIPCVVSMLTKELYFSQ
#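 Replicates: singlicate. Assay system: Procaspase-7 triple mutant (PC-7 D3A). Signal: 405 nm absorbance of p-nitroaniline. Times: 1 h preincubation, 2 h reaction. Buffer or medium: Zinc-free HEPES pH 7.4 with 300 mM NaCl, 0.01% Triton X-100. Also added: DEVD-pNA substrate. Benchmarks: DMSO wells as 0%, DMSO with 5 µM added PC-7 as 100%.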
# PolyA inhibitor = yeast polyadenylation inhibition | 0.02% of 300,000 active | S. cerevisiae SKY197-pL101 polyadenylation reporter, beta-gal luminescence; efflux-impaired pdr1/pdr3 knockout yeast; score 100 = 6 SD above DMSO | activity score, % at 12 µM;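 active = lowest replicate activity score at least 50, where 100 means six control SD above control mean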;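 note: yeast exposed to compound for 9 h at 30 °C; higher score means more reporter readthrough which indicates perturbed polyadenylation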
# Neddyl inh conf = confirmation of human cullin neddylation inhibitors; shares compounds with Neddylation inh; TR-FRET cullin neddylation biochemical assay; calls only at 25 µM; 13% of 1,800 active; AID 652217; in the data active = inhibition above about 40%;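 note: neddylation substrate is the cullin 1 ring ligase complex with SKP2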
# Numbers without * were called inactive; i = inactive; / = no result given; + = active, no number. Compounds with a hit are over-represented: about 1.7% of the library has one in this group of screens.
SMILES,procasp3 activ,VIM-2 inh,Neddylation inh,IMP-1 inh,proCasp7 act,PolyA inhibitor,Neddyl inh conf
O=C(c1cc(-c2ccc(Cl)c(Cl)c2)on1)N1CCCC1,/,-1,/,-1,/,/,/
O=C1CCN(S(=O)(=O)c2ccc(Cl)cc2)N1,-2,5,i,-2,2,15,/
c1ccc(CNc2nc3ccccc3n2CCN2CCOCC2)nc1,-7,-3,i,-5,7,-4,/
O=C(Oc1ccc(/C=N/NC(=O)c2ccccc2O)cc1)c1ccccc1,-9,-3,+,1,-3,-10,i
CCOC(=O)c1cc2c(=O)n3ccccc3nc2n(CCOC)c1=NC(=O)c1ccncc1,-13,13*,+,-3,-7,0,+
CCCOc1ccc(-c2nc(C#N)c(N3CCc4ccccc4C3)o2)cc1,-6,-1,+,-1,1,-12,i
O=C(CN(Cc1ccccc1)C(=O)CNS(=O)(=O)c1ccccc1)NCC1CCCO1 (stereo unspecified),0,0,i,0,-5,5,/
Cc1cccc(C)c1NC(=O)c1ccc(-n2cnnn2)cc1,4,-1,i,-3,0,-8,/
Cc1coc2c(C)c3oc(=O)c(CCC(=O)NCCN4CCOCC4)c(C)c3cc12,2,8.2*,/,-1,1,-1,/
Cc1ccc(CN(CC(=O)NCc2ccccn2)S(=O)(=O)c2ccccc2)cc1,-8,-1,i,2,0,-18,/
CC(C)c1cc(NCCN2CCOCC2)n2c(nc3ccccc32)c1C#N,/,/,+,/,/,/,i
CCOc1cc(C(=O)OCC(=O)N(C)c2ccccc2)cc(OCC)c1OCC,-3,0,i,12*,-2,-5,/
CC(C)(C)CC(=O)OCC(=O)Nc1cc(C(C)(C)C)nn1-c1ccccc1,1,-3,i,-3,-7,-8,/
O=c1cc(CN2CCN(c3ccccc3F)CC2)c2cc3c(cc2o1)CCCC3,6,-3,i,-2,18,8,/
COc1ccc(-c2csc(-n3ncc(-c4ccccn4)c3N)n2)cc1,11,-1,i,-3,9,3,/
Cc1ccc2nc(C(C)(C)C)c(Cc3cccc(F)c3)n2c1,/,/,+,/,/,/,i
COc1ccc(Nc2ccccc2)c(C)c1,3,0,i,-3,3,-18,/
CS(=O)(=O)c1ccc(Cl)c(NC(=O)COC(=O)CCCN2C(=O)c3cccc4cccc(c34)C2=O)c1,16,/,+,/,5,-6,i
O=C(Nc1ccc(F)cc1)c1ccc(NC(=O)C2CCCO2)cc1 (stereo unspecified),2,-3,i,7.7*,1,-6,/
Nc1nnc(N)c2ccccc12,12,-3,+,0,6,/,i
Cc1cc(=O)oc2cc(NC(=O)C(C)Oc3ccc(F)cc3)ccc12 (stereo unspecified),6,/,+,/,2,10,/
CC(C)N1CCc2c(sc(NC(=O)Cc3ccccc3)c2C(N)=O)C1,4,-3,i,-1,4,-18,/
CC(=O)c1c(C)[nH]c(C(=O)COc2ccc3ccc(=O)oc3c2)c1C,13,/,+,/,11,1,i
Cc1cccc(NC2=NCC(=O)N2Cc2ccccc2)c1,0,-4,i,8.6*,-5,-5,/
Cc1cccn2c(=O)c3cc(C(=O)N4CCN(Cc5ccccc5)CC4)sc3nc12,-7,/,+,/,5,/,+
SMILES,procasp3 activ,VIM-2 inh,Neddylation inh,IMP-1 inh,proCasp7 act,PolyA inhibitor,Neddyl inh conf
CC(C)(O)c1[nH]c2cc(C(F)(F)F)ccc2c1C(C)(C)O,-6,-5,i,-2,-5,14,/
CCn1c(=O)c(CCC(=O)NCCN2CCOCC2)c(C)c2c(C)nn(-c3cccc(C)c3)c21,9,6,/,-2,-3,-5,/
O=c1[nH]c2ccccc2cc1CN(CC1CCCO1)S(=O)(=O)c1ccc(Cl)cc1 (stereo unspecified),-3,0,i,-2,4,9,/
Cc1c(O)ccc2c(CN3CCN(Cc4ccccc4)CC3)cc(=O)oc12,15,0,/,0,19,17,/
C/C=C/c1cnc2c(c1)C(=O)N([C@@H](C)CO)C[C@H](C)[C@@H](CN(C)S(=O)(=O)c1ccc(C)cc1)O2,/,/,i,/,/,/,/
Fc1ccc2[nH]c3c(NCc4ccccc4)ncnc3c2c1,-11,-6,+,-2,-7,-3,/
COc1ccc(C(CC(=O)N2CCN(c3ccccc3)CC2)c2c(OC)cc(OC)c3ccc(=O)oc23)cc1 (stereo unspecified),1,/,+,/,6,0,i
CCCOc1ccc(-c2cc(C(F)(F)F)c(C#N)c(SCC(=O)O)n2)cc1,7,0,+,-2,-5,1,i
Cc1cccc(C(=O)Oc2ccc(/C=N/NC(=O)c3ccncc3)cc2)c1,-5,2,+,-3,6,9,i
COc1ccc(/C=N\NC(=O)c2cccc([N+](=O)[O-])c2)cc1Cn1cc([N+](=O)[O-])cn1,4,-3,/,-5,4,-25,/
Cc1c(Cl)cccc1-c1ccc(CNCc2ccccn2)o1,-5,7.9*,i,-2,6,8,/
CCOC(=O)c1cc2c(=O)n3ccccc3nc2n(C(C)C)c1=NC(=O)c1ccncc1,-2,3,+,-3,-1,-5,+
COc1ccc(C(=O)NC(=S)NNC(=O)c2ccccc2C)cc1,-5,/,+,/,-16,-12,/
COc1ccc(C(=O)Nc2ccnn2C2CCN(CC3CC=CCC3)CC2)cc1 (stereo unspecified),/,-3,i,-3,/,17,/
CC1CCCCN1CCNC(=O)c1cc2c(-c3ccccc3F)nn(C)c2s1 (stereo unspecified),8,8.9*,/,-3,6,1,/
N=c1n(Cc2ccccc2)c2ccccc2n1CC(O)c1ccco1 (stereo unspecified),4,-4,+,-4,1,-6,i
Cc1cccnc1NC(=O)Nc1cccc2ccccc12,-8,-1,/,-1,7,-11,/
